How the values were obtained:
Rattus norvegicus [1] = species: Rattus norvegicus; assay type: functional, Striatum, Membrane
Rattus norvegicus [2] = species: Rattus norvegicus; assay type: functional, Striatum, Membrane; remark: listed apart in the source
D(2) dopamine receptor = D(2) dopamine receptor (Rattus norvegicus, UniProt P61169); assay: Inhibition constant against dopamine receptor D2 in rat
How it was run: (§1)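 Filtered on protamine-pretreated (0.2%) GF/B filters, washed with cold 50 mM Tris-HCl pH 7.4, gamma-counted. Nonspecific binding defined with 10 μM (+)-butaclamol. Scatchard and competition data fitted by iterative nonlinear least squares.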

Rattus norvegicus [3] = species: Rattus norvegicus; assay: Inhibition constant on radiolabeled [125I]FIDA1 binding to rat striatal membranes; set-up: species or system Striatum, Membrane
How it was run: as §1

Rattus norvegicus [4] = species: Rattus norvegicus; assay: Inhibition constant on radiolabeled [125I]FIDA2 binding to rat striatal membranes; set-up: species or system Striatum, Membrane
How it was run: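 Rat striatal membrane homogenate (40–60 μg protein) incubated with 125I-labeled ligand ± competitors in 0.2 mL assay buffer, 15 min at 37 °C with stirring. Filtered on protamine-pretreated (0.2%) GF/B filters, washed with cold 50 mM Tris-HCl pH 7.4, gamma-counted. Nonspecific binding defined with 10 μM (+)-butaclamol. Scatchard and competition data fitted by iterative nonlinear least squares.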

Chain of D(2) dopamine receptor (P61169 whole entry): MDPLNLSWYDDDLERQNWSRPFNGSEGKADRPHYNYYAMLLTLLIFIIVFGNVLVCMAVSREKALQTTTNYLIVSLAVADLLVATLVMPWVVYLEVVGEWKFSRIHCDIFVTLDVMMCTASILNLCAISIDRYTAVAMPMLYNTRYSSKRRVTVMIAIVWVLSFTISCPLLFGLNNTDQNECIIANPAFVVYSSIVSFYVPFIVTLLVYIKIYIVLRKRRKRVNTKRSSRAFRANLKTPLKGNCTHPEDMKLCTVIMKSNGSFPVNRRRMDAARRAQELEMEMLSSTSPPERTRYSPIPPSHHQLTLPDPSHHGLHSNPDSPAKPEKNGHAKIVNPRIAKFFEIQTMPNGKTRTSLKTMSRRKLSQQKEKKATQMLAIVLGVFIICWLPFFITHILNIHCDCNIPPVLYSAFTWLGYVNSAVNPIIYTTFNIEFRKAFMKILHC

Structure (SMILES): CC(C)(C)[C@@]1(O)CCN2C[C@@H]3c4ccccc4CCc4cccc(c43)[C@H]2C1
- Ki (Rattus norvegicus [1]): 0.00105 µM
- Ki (Rattus norvegicus [2]): 0.0004 µM

Structure (SMILES): CCN1CCC[C@@H]1CNC(=O)c1cccc(OC)c1OCCF
- Ki (D(2) dopamine receptor): 13 nM

Structure (SMILES): CCN1CCC[C@H]1CNC(=O)c1cc(CCCF)cc(OC)c1OC
- Ki (D(2) dopamine receptor): 0.02 nM

Structure (SMILES): CCN1CCC[C@H]1CNC(=O)c1cc(I)cc2c1OCC2
- Ki (D(2) dopamine receptor): 0.106 nM

Structure (SMILES): COc1cc(Br)cc(C(=O)NC[C@@H]2CCCN2Cc2ccc(F)cc2)c1OC
- Ki (D(2) dopamine receptor): 0.147 nM

Structure (SMILES): CN1[C@@H]2CC[C@H]1C[C@@H](OC(=O)C(CO)c1ccccc1)C2 (some centres not stated) [ATROPINE]
- Ki (Rattus norvegicus [1]): > 10 µM
- Ki (Rattus norvegicus [2]): > 10 µM

Structure (SMILES): CCN1CCC[C@H]1CNC(=O)c1cc(I)cc(OC)c1OC [EPIDEPRIDE]
- Ki (D(2) dopamine receptor): 0.025 nM

Structure (SMILES): CCc1cc(Cl)c(OC)c(C(=O)NC[C@@H]2CCCN2CC)c1O [ETICLOPRIDE]
- Ki (Rattus norvegicus [3]): 0.014 nM
- Ki (Rattus norvegicus [4]): 0.06 nM

Structure (SMILES): CCN1CCC[C@H]1CNC(=O)c1cc(I)ccc1OC [IODOPRIDE]
- Ki (D(2) dopamine receptor): 3 nM

Structure (SMILES): CCN1CCC[C@H]1CNC(=O)c1c(OC)ccc(S(N)(=O)=O)c1I [IODOSULPIRIDE]
- Ki (D(2) dopamine receptor): 1.5 nM

Structure (SMILES): CCN1CCC[C@H]1CNC(=O)c1c(OC)ccc(I)c1O [IOLOPRIDE]
- Ki (D(2) dopamine receptor): 0.43 nM

Structure (SMILES): CCN1CCC[C@H]1CNC(=O)c1c(O)c(I)cc(OC)c1OC [IOXIPRIDE]
- Ki (D(2) dopamine receptor): 0.019 nM

Structure (SMILES): C=CCN1CC[C@]23c4c5ccc(O)c4O[C@H]2C(=O)CC[C@@]3(O)[C@H]1C5 [NALOXONE]
- Ki (Rattus norvegicus [1]): > 10 µM
- Ki (Rattus norvegicus [2]): > 10 µM

Structure (SMILES): CCCN1CCC[C@@H]2Cc3n[nH]cc3C[C@H]21 [QUINPIROLE]
- Ki (Rattus norvegicus [2]): 8 µM

Structure (SMILES): CCN1CCC[C@H]1CNC(=O)c1c(O)c(Cl)cc(Cl)c1OC [RACLOPRIDE]
- Ki (Rattus norvegicus [3]): 2.31 nM
- Ki (Rattus norvegicus [4]): 5 nM

Structure (SMILES): NCCc1c[nH]c2ccc(O)cc12 [SEROTONIN]
- Ki (Rattus norvegicus [1]): > 5 µM

Structure (SMILES): COC(=O)[C@@H]1[C@H]2C[C@H]3c4[nH]c5ccccc5c4CCN3C[C@@H]2CC[C@@H]1O [YOHIMBINE]
- Ki (Rattus norvegicus [2]): 0.505 µM
